From paper PMC7851350 (Neoplasia (New York, N.Y.), 2021)

Tests used:
PD-L1 = conditions: cited from earlier work
B16F10-hPD-L1 tumor = experiment: Antitumor efficacy in B16F10-hPD-L1 tumor-bearing C57BL/6 mice; type: in vivo
post-treatment tumors = conditions: responders; cited from earlier work
[1] = type: in vivo, mice
Outline: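 Female C57BL/6 mice bearing subcutaneous B16F10-hPD-L1 tumours were randomised and dosed daily for 1 wk with vehicle, 15 mg/kg or 50 mg/kg test compound. On day 7 after the first dose, serum GOT, GPT, ALP and ALB were measured on an automatic dry-type biochemical analyser. Deaths and toxic effects were recorded during the study.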

splenic lymphocytes = type: in vivo, mice; conditions: 15 mg/kg, vs vehicle
Outline: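 B16F10-hPD-L1 (5 × 10⁶ s.c.) mice received 15 mg/kg test compound i.p. every 2 d or vehicle. Spleens were taken at day 24, meshed through 70 µm, ACK-lysed, and 1 × 10⁶ cells were stained for CD3, CD4, CD8 and perforin. For intracellular cytokines, 2 × 10⁶ cells were stimulated with activation cocktail (1:500) plus brefeldin A (1:1000) for 3–4 h at 37°C, then stained for CD3, CD4, IFN-γ and TNF-α. Data are mean ± SEM; unpaired t test.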

[2] = tested on: spleen T lymphocyte markers; experiment: Immunohistochemistry of spleen from treated tumor-bearing mice; type: in vivo; conditions: IHC, 15 mg/kg, vs vehicle
Outline: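 Spleens came from tumour-bearing mice treated with 15 mg/kg test compound or vehicle. Sections (4 µm) of 4% PFA-fixed, paraffin-embedded tissue were stained overnight at 4°C with anti-CD4, CD8 and FoxP3. HRP secondary was applied for 30 min, then DAB. Positive particles were counted per field (n = 5); mean ± SEM, unpaired t test.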

[3] = tested on: B16F10-hPD-L1 tumor tissue; experiment: Immunohistochemistry of B16F10-hPD-L1 tumor tissue; type: in vivo, mice; conditions: IHC, 15 mg/kg, vs vehicle
Outline: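 Tumours came from B16F10-hPD-L1-bearing C57BL/6 mice given 15 mg/kg test compound or vehicle. Sections (4 µm) of 4% PFA-fixed, paraffin-embedded tissue were incubated with anti-FoxP3, anti-CD4 and anti-CD8 overnight at 4°C. HRP secondary was applied for 30 min, followed by DAB. Positive particles were counted per field.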

murine PD-L1 protein = murine PD-L1 protein (Mus musculus, UniProt Q9EP73); experiment: SPR binding affinity to murine PD-L1
Outline: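 SPR running buffer was 1.05× PBS (pH 7.4) with 5% DMSO, at 25°C and 30 µL/min. DMSO solvent correction used 8 standards (4.5–5.8%). Test compound (10 mM DMSO stock) was diluted to 100–3.125 µM plus a 0 µM blank. Each cycle had 90 s injection, 120 s dissociation and 30 s buffer carryover check. Kd came from a global steady-state fit.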

[4] = tested on: B16F10-hPD-L1 tumor tissue; experiment: RNA-seq of B16F10-hPD-L1 tumor tissue; type: in vivo, mice; conditions: 15 mg/kg vs vehicle
[5] = tested on: CD4+ T cells cocultured with NCI-H1975 cells; experiment: T cell response assay, CD4+ T cells cocultured with NCI-H1975 cells; type: cell-based, human; conditions: 48 h coculture, ELISA
Outline: (§1)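 Human CD4⁺ T blasts were expanded ~7 d with IL-2 (100 IU/mL) and CD3/CD28 beads (1:1), then frozen. Target cells (NCI-H1975, HEK293T-hPD-L1 or PD-L1-negative HEK293T; 10,000/well) adhered for 24 h. T cells (2 × 10⁴; E:T 2:1) were added with or without test compound or atezolizumab in complete RPMI-1640 for 48 h at 37°C, 5% CO₂. Supernatant IFN-γ and TNF-α were measured by ELISA.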

[6] = Stability assay in human blood plasma; type: in vitro ADME
Outline: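 Test compound at 2 µM was incubated in human plasma at 37°C. Duplicate samples were taken at 0, 10, 30, 60 and 120 min. Reactions were stopped with 50% ACN/MeOH containing tolbutamide and labetalol (200 ng/mL each).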

[7] = tested on: tumor-infiltrating lymphocytes (TILs); experiment: Flow cytometry of tumor-infiltrating lymphocytes from B16F10-hPD-L1 tumors; type: in vivo, mice; conditions: 15 mg/kg
Outline: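 Tumours from B16F10-hPD-L1 mice treated with 15 mg/kg test compound or vehicle were minced and digested for 45 min at 37°C in collagenase IV (200 U/mL) plus DNase I (40 U/mL). They were then treated with EDTA for 5 min at 37°C and strained at 70 µm. Cells were stained for CD3, CD4, CD8, perforin and granzyme B and analysed by flow cytometry; mean ± SEM, unpaired t test.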

[8] = tested on: CD4+ T cells cocultured with hPD-L1 overexpressed HEK293T cells; experiment: T cell response assay, CD4+ T cells cocultured with HEK293T-hPD-L1 cells; type: cell-based, human; conditions: 48 h coculture
Outline: as §1

MC38 tumor = experiment: Antitumor efficacy in MC38 colon tumor-bearing mice; type: in vivo, C57BL/6 mice
Outline: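 Mice were female C57BL/6, 5–6 wk old. MC38 cells (3 × 10⁶) were injected s.c. into the right abdomen; mice were randomised at 50–70 mm³. Test compound (10 or 15 mg/kg) was given i.p. every 2 d in saline with 8% ethanol and 8% glycerin. Atezolizumab (10 mg/kg) was given i.v. every 3 d. Calipers were read every 2 d; volume = 1/2 × L × W². Mice were sacrificed after 7 doses. Body weight was followed; growth inhibition was computed against vehicle and predose volumes.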

Jurkat cells = experiment: Cell toxicity on Jurkat cells during flow cytometric experiments; type: cell-based; conditions: concentration up to 50 μM
[9] = tested on: CD4+ T cells cocultured with PD-L1-negative HEK293T cells; type: cell-based, human; conditions: coculture with PD-L1-negative HEK293T cells, 48 h
Outline: as §1

[10] = tested on: CD4+ T cells cultured alone; experiment: T cell response assay, prestimulated T cells cultured alone; type: cell-based, human; conditions: T-lymphocytes cultured alone, 48 h
Outline: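 Prestimulated human CD4⁺ T cells (IL-2 100 IU/mL, CD3/CD28 beads 1:1, ~7 d expansion) were cultured alone (2 × 10⁴) with or without test compound for 48 h at 37°C, 5% CO₂. Supernatant IFN-γ and TNF-α were measured by ELISA.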

[11] = 15 and 50 mg/kg daily, day 7, vs control
[12] = flow cytometry and IHC, vs vehicle

murine PD-L1 protein, sequence (Q9EP73 19-290): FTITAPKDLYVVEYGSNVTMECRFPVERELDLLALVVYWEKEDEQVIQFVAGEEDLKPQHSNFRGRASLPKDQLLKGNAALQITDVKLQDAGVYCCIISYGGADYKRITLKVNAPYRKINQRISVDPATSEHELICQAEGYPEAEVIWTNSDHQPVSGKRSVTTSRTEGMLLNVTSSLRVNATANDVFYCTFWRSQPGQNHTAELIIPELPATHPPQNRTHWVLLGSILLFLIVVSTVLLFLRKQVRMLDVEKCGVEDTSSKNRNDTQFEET

In the case of `C[C@@H](O)[C@H](NC(=O)N[C@@H](CC(N)=O)c1nc([C@@H](N)CO)no1)C(=O)O` [CA-170], the “direct binding to PD-L1” value (PD-L1) is listed as “no direct binding”.

In the case of “Atezolizumab: anti-PD-L1 antibody, positive control [reference compound]”, the tumor growth inhibition (B16F10-hPD-L1 tumor; 10 mg/kg tail vein injection every 3 d) is given as 66.1% and the “cytokines production such as IFN-γ and TNF-α” value (post-treatment tumors) is given as “increased”.

In the case of `NC(=O)c1ccccc1NC(=O)c1ccc(-c2ccccc2)cc1` [APBC, N-[2-(aminocarbonyl)phenyl][1,1′-biphenyl]-4-carboxamide], the drug-related deaths ([1]; 1-wk, daily up to 50 mg/kg) is reported as “no drug-related deaths”, the drug-related toxic effects ([1]; 1-wk, daily up to 50 mg/kg) is reported as “no drug-related toxic effects observed” and the tolerability ([1]; 1-wk, daily up to 50 mg/kg) is reported as “well tolerated”. For the same molecule, the “serum level of ALB” value [1, 11] was “no significant changes”, the “serum level of ALP” value [1, 11] was “no significant changes” and the “serum level of GOT” value ([1]; daily, up to 50 mg/kg, day 7) was “tendency to considerable decrease”. The “serum level of GPT” value ([1]; daily, up to 50 mg/kg, day 7) was “tendency to considerable decrease”, the “toxicity in murine models” value ([1]; up to 50 mg/kg) was “no observable toxicity” and the tumor growth inhibition (B16F10-hPD-L1 tumor; 10 mg/kg intraperitoneal every 2 d, 8 treatments) was 62.1%. The “treated animals almost tumor free” value (B16F10-hPD-L1 tumor; 15 mg/kg intraperitoneal every 2 d) was 4 of 10, the tumor growth inhibition (B16F10-hPD-L1 tumor; 15 mg/kg intraperitoneal every 2 d, 8 treatments) was 82.2% and the “spleen (splenomegaly / spleen weight)” value (B16F10-hPD-L1 tumor; day 24 after tumor inoculation, vs vehicle group with splenomegaly) was “normal spleens”. The “percentage of CD3+ CD4+ T lymphocytes in the spleen” value (splenic lymphocytes; P < 0.001) was “significantly increased”, the “percentage of CD3+ CD8+ T lymphocytes in the spleen” value (splenic lymphocytes; P < 0.001) was “significantly increased” and the “percentage of CD3+ T lymphocytes in the spleen” value (splenic lymphocytes; P < 0.001) was “significantly increased”. For the same molecule, the “percentage of IFN-γ producing CD4+ T cells” value (splenic lymphocytes; spleen) was “extremely significant increase”, the “percentage of TNF-α producing CD4+ T cells” value (splenic lymphocytes; spleen) was “extremely significant increase” and the “perforin production from CD3+ cells” value (splenic lymphocytes; spleen, P< 0.01) was “significantly increased”. For the same molecule, the “density of CD4+ T lymphocytes in the spleen” value [2] was “considerably higher density”, the “density of CD8+ T lymphocytes in the spleen” value [2] was “considerably higher density” and the “expression of FoxP3 in the spleen” value [2] was “no significant changes”. For the same molecule, the “FoxP3 expression levels within tumors” value [3] was “did not significantly change”, the Kd (murine PD-L1 protein) was greater than 100 µM and the “infiltration of CD8+ T cells in the tumor” value ([4]; CIBERSORTx, P< 0.05) was “significant higher infiltration”. For the same molecule, the “immune pathways (antigen processing and presentation, T-cell receptor signaling, TNF signaling, Th1 and Th2 cell differentiation)” value ([4]; GSEA) was “markedly upregulated”, the “pathways related to Glycolysis or MAPK signaling pathway” value ([4]; GSEA) was “markedly downregulated” and the IFN-γ level [5] was “dose dependent increase”. For the same molecule, the TNF-α level [5] was “dose dependent increase”, the blood plasma stability [6] was “relatively good” and the “GzmB expression in CD3+ T cells of tumors” value ([7]; TILs, vs controls) was “markedly elevated”. The “perforin expression in CD3+ T cells of tumors” value ([7]; TILs, vs controls) was “markedly elevated”, the “CD4+ T-cell population in tumors” value [7, 12] was “significantly increased” and the “CD8+ T-cell population in tumors” value [7, 12] was “significantly increased”. For the same molecule, the TNF-α level increase ([8]; 10 µM) was 41.8%, the TNF-α production increase ([8]; 50 μM) was 86.6% and the “growth of colon tumors” value (MC38 tumor; 10 mg/kg, after 7 times of treatment) was “inhibited significantly”. The “effect on body weight” value (MC38 tumor; during the treatment period) was “no significant effect”, the cell toxicity (Jurkat cells) was “not observed” and the “IFN-γ and TNF-α production” value [9] was “did not significantly affect”. The “IFN-γ and TNF-α production” value [10] was “did not significantly affect”.
